The source made the active and inactive calls. No cut-off for these calls is given here.

The subject of data set [1] is Cavia porcellus. Briefly: Antiallergic activity in ovalbumin-induced allergic lung inflammation Hartley guinea pig model assessed as total cellularity in bronchoalveolar lavage fluid at 20 mg/kg, po administered 1 hr before and 6 hrs after ovalbumin challenge measured after 24 hrs. Details: dose 20 mg/kg. The class given is functional, organism-based. The method in brief:
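Female Hartley guinea pigs (375–425 g) sensitized ip on days 1 and 5 with 100 μg OVA plus 100 mg aluminum hydroxide in PBS, then challenged on day 15 with aerosolized 0.01% OVA for 60 min. Dosed orally 1 h before and 6 h after challenge; vehicle was Tween 80 in cherry syrup. On day 16, lungs lavaged with 2 × 10 mL PBS. Total cells counted by hemocytometer; differentials from stained cytospins. Unpaired t test.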

Data set [2] is described as follows: Half life in monkey at 2 mg/kg, iv. The class given is ADME, organism-based, Macaca mulatta. Details: dose 2 mg/kg, route intravenous. Conditions: rhesus monkey, in vivo. The method in brief:
(§1)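 Single intravenous dose of 2 mg/kg and single oral dose of 10 mg/kg, given separately, in rat, dog and monkey. Clearance and half-life taken from the iv arm; Cmax from the oral arm.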

The target in data set [3] is T1, Cytochrome P450 2A6 (Homo sapiens, UniProt P11509).
T1 sequence (P11509 whole entry): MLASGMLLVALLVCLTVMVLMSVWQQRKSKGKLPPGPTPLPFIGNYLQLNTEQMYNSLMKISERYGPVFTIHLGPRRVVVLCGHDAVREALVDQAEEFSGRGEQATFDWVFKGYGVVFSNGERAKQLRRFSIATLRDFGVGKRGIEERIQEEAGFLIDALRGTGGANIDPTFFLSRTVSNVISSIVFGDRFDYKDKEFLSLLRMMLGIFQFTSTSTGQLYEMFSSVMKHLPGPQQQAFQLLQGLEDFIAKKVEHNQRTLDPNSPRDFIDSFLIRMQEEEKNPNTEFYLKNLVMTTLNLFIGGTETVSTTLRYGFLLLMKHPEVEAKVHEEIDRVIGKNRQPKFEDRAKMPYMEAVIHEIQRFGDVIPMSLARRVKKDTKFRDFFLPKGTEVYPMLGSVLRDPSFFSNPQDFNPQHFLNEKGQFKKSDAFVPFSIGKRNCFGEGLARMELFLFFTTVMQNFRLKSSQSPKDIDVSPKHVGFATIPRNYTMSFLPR
The data set can be described thus: Inhibition of CYP2A6 (unknown origin). Type of data set: ADME.

Data set [4] is described as follows: Permeability in human Caco2 cells at pH 6.5. Conditions: Caco-2, pH 6.5.
For data set [5], the target named is T2, Prostaglandin D2 receptor 2 (Homo sapiens, UniProt Q9Y5Y4).
T2 sequence (Q9Y5Y4 whole entry): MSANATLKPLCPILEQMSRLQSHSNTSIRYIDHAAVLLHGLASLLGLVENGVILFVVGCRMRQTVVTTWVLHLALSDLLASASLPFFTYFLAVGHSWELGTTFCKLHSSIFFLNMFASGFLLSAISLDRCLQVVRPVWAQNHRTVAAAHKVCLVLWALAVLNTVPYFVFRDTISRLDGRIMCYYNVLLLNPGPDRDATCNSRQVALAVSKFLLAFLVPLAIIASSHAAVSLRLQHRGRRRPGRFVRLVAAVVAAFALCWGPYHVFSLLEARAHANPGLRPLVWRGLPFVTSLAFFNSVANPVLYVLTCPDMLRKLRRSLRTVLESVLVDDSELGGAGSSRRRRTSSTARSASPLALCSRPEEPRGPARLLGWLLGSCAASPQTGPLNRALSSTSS
The data set can be described thus: Binding affinity to human CRTH2 receptor. The method in brief: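 Competitive binding assay at human CRTH2, measuring displacement of tritium-labeled PGD2 by test compound; IC50 derived.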

The test system of data set [6] is Ovis aries. The data set can be described thus: Inhibition of Ascaris-induced airway bronchoconstriction in sheep assessed as inhibition of late phase allergic airway bronchoconstriction at 3 mg/kg, iv bid. The class given is functional, organism-based. Details: dose 3 mg/kg.
Data set [7] in a line: Clearance in monkey at 2 mg/kg, iv. Type of data set: ADME, organism-based, Macaca mulatta. Also on record: dose 2 mg/kg, route intravenous. Conditions: rhesus monkey, in vivo. The method in brief:
as §1

The test system of data set [8] is Ovis aries. The data set can be described thus: Inhibition of allergen-induced mucociliary clearance in sheep assessed as tracheal mucus velocity at 3 mg/kg, iv measured at 4 hrs (reference value: 47%). Type of data set: functional. Conditions: Trachea. The method in brief: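 Five sheep received 3 mg/kg iv around allergen challenge. Tracheal mucus velocity measured at 4 h and 8 h and expressed as % of baseline.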

A short description of data set [9]: Oral bioavailability in monkey at 10 mg/kg. Type of data set: ADME, organism-based, Macaca mulatta. The note with it: rhesus monkey, in vivo.
A short description of data set [10]: Half life in dog at 2 mg/kg, iv. Type of data set: ADME, organism-based, Canis lupus familiaris. Details: dose 2 mg/kg, route intravenous. Conditions: in vivo. The method in brief:
as §1

The test system of data set [11] is Salmonella typhimurium. The data set can be described thus: Genotoxicity in Salmonella typhimurium by AMES test. The class given is toxicity, organism-based. Conditions: salmonella enterica subsp. enterica serovar typhimurium.
For data set [12], the target named is Cytochrome P450 2C19 (Homo sapiens, UniProt P33261). Briefly: Inhibition of CYP2C19 (unknown origin). Type of data set: ADME.
Sequence of Cytochrome P450 2C19 (P33261 whole entry): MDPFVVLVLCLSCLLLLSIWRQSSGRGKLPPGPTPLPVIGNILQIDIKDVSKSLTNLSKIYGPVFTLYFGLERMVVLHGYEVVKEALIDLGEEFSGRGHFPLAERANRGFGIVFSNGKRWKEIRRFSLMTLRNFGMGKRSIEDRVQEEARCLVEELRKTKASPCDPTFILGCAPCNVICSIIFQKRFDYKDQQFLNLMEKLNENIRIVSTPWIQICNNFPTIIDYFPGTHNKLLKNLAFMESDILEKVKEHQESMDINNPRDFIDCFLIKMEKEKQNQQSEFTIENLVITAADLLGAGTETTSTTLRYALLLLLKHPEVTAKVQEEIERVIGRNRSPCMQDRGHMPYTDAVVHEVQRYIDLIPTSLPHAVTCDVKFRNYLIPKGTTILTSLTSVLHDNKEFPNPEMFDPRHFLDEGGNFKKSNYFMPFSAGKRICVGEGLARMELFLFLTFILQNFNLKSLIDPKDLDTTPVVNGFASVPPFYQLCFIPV
Data set [13] deals with T2, Prostaglandin D2 receptor 2. Briefly: Antagonist activity at human recombinant CRTh2 expressed in CHO-K1 cells by cAMP TR FRET assay. Type of data set: functional, cell-based.
Data set [14] is described as follows: Clearance in rat at 2 mg/kg, iv. Also on record: dose 2 mg/kg, route intravenous. Type of data set: ADME, organism-based. Conditions: in vivo. The method in brief:
as §1

Data set [15] has as its system Mus musculus. Briefly: Antiallergic activity in house dust mite-induced allergic airway disease BALB/c mouse model assessed as reduction in neutrophil level in bronchoalveolar lavage fluid at 40 mg/kg, po after 72 hrs of HDM challenge. Type of data set: functional, organism-based. Also on record: dose 40 mg/kg. The note with it: Lung. The method in brief:
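BALB/c mice given house dust mite intratracheally via a catheter passed through the vocal cords. Test article 40 mg/kg orally once daily; dexamethasone 1 mg/kg ip once daily as reference. Total and differential BAL cells (eosinophils, macrophages, lymphocytes, neutrophils) counted 72 h after HDM challenge. Mean ± SEM, Mann–Whitney U test.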

In data set [16] the test system is Ovis aries. The data set can be described thus: Inhibition of Ascaris-induced airway bronchoconstriction in sheep assessed as inhibition of early phase allergic airway bronchoconstriction at 1 mg/kg, iv qd for 7 days. Details: dose 1 mg/kg. Type of data set: functional, organism-based. The method in brief:
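Sheep given 1 mg/kg iv once daily for 7 days before Ascaris suum allergen challenge. Early and late responses read as airway resistance above baseline, compared with each animal's historical untreated values. After the AHR measurement, three bronchi per sheep were lavaged for cell counts.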

Data set [17] concerns the target Voltage-gated inwardly rectifying potassium channel KCNH2 (Homo sapiens, UniProt Q12809). The data set can be described thus: Inhibition of human ERG channel at 33 uM.
Data set [18] in a line: Cmax in rat at 10 mg/kg, po. The class given is ADME, organism-based. Details: dose 10 mg/kg, route oral. The note with it: in vivo. The method in brief: as §1
Data set [19] deals with T3, Cytochrome P450 1A2 (Homo sapiens, UniProt P05177).
T3 sequence (P05177 whole entry): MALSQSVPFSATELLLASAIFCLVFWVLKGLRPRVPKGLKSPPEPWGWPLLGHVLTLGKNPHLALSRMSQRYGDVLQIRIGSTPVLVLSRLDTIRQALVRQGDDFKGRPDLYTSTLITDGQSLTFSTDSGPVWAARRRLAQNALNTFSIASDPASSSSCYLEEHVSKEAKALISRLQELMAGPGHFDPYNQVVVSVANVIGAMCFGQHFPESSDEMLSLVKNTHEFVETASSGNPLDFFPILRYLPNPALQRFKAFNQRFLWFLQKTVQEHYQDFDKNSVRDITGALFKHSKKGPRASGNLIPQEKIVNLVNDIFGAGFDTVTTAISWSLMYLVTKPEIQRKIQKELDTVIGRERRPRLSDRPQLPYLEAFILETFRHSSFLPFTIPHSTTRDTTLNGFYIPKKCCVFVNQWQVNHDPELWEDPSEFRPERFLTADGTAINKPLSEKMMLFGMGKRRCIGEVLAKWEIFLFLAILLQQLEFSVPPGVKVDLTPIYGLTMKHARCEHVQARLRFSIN
Briefly: Inhibition of CYP1A2 (unknown origin). The class given is ADME.

Data set [20] in a line: Half life in rat at 2 mg/kg, iv. Also on record: dose 2 mg/kg, route intravenous. The note with it: in vivo. The class given is ADME, organism-based. The method in brief: as §1
A short description of data set [21]: Cmax in monkey at 10 mg/kg, po. Type of data set: ADME, organism-based, Macaca mulatta. Also on record: dose 10 mg/kg, route oral. Conditions: rhesus monkey, in vivo. The method in brief: as §1

Sequence of Voltage-gated inwardly rectifying potassium channel KCNH2 (Q12809 whole entry): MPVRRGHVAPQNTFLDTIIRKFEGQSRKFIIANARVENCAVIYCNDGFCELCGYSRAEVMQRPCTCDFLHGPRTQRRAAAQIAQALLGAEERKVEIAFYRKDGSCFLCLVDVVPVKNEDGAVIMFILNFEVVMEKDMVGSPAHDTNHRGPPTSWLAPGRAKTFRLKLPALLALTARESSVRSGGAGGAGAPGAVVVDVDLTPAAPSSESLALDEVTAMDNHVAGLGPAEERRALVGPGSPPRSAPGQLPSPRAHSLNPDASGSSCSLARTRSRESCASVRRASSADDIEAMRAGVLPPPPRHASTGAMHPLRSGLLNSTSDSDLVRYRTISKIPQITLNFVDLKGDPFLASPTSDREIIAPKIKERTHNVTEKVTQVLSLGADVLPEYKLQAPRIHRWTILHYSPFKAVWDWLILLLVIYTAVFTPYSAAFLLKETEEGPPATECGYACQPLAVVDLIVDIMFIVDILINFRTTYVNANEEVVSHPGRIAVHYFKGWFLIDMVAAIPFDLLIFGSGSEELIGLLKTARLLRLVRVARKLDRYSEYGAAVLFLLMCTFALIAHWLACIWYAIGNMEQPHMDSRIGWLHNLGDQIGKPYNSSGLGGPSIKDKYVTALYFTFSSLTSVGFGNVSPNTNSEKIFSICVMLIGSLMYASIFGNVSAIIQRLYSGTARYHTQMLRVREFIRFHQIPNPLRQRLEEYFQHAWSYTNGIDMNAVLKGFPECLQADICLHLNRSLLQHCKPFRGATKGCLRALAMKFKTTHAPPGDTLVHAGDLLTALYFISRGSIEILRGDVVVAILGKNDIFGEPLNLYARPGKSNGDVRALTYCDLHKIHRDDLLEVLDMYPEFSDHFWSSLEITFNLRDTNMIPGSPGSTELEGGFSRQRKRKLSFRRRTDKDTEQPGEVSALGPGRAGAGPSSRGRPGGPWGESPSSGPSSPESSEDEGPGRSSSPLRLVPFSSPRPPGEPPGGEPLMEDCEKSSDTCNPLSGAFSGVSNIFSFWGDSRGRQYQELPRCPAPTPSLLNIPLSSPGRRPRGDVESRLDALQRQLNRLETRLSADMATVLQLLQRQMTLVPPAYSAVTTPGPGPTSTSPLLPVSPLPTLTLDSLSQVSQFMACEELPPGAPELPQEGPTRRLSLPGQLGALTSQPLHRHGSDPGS

With `Cc1c(-c2cn(C(C)C)c(=O)c3ccccc23)c2cc(F)ccc2n1CC(=O)O`, the inhibition entry in data set [1], in [6], in data set [15] and in [16] was “Active” in each case. Besides, the half-life in data set [2] is 4.1 h; in data set [10], 3.4 h; in data set [20] it was 2.7 h. In addition, the IC50 in data set [3] is greater than 100000 nM; in data set [5], 1.4 nM; in [12], greater than 100000 nM; in data set [13] it was 6 nM; in [19], greater than 100000 nM. The compound also yielded a Papp in data set [4] of 2.7 ×10⁻⁶ cm/s. Further, the clearance was 6.1 mL/min/kg in data set [7] and 18 mL/min/kg in [14]. Further, the inhibition in vivo at 3 mg/kg in data set [8] came to 70%. For the same compound, the bioavailability in data set [9] came out at 69%. In addition, the Activity entry in data set [11] was “Non-toxic”. The “inhibition (INH)” value in data set [17] is “Not Active”. The Cmax in data set [18] is 253 ng/mL; in data set [21] it was 2970 ng/mL.

(Values after ChEMBL document CHEMBL3232705, “Discovery of isoquinolinone indole acetic acids as antagonists of chemoattractant receptor homologous molecule expressed on Th2 cells (CRTH2) for the treatment of allergic inflammatory diseases” (J Med Chem, 2014).)
